Mdm2 ligase inh = MDM2-luciferase reporter signal enhancers, primary screen, MDM2 E3 ligase inhibitor project, cell-based, luminescence, 1536-well; E3 ubiquitin-protein ligase Mdm2 (Homo sapiens), Q00987; cell-based MDM2 ubiquitination luciferase reporter, 2 h; 0 = plate control, 100 = twice control, blank-subtracted; signal enhancement, % at 5 µM; 210,000 tested, 0.11% active;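 active = signal enhancement of 30% or more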;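 note: luminescence tracks abundance of the self-degrading MDM2-luciferase fusion protein; higher signal means inhibition of MDM2 E3 ligase activity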
Target sequence (Q00987 whole entry, looked up, the tested form may be a part): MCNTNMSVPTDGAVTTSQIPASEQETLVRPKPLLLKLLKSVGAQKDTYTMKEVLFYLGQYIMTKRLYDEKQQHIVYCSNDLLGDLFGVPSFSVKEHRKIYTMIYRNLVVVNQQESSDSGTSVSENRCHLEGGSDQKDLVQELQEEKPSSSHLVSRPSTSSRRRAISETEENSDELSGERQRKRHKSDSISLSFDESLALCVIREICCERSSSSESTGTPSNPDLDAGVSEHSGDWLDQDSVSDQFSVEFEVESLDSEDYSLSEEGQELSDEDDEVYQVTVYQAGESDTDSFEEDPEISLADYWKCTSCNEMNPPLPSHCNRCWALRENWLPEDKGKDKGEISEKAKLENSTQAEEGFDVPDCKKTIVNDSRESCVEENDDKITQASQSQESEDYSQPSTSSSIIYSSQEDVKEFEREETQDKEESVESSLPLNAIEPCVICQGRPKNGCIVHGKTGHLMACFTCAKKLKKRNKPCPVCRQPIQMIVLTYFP
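Assay system: stable mammalian line carrying autodegrading MDM2–luciferase fusion reporter; amount: 2000 cells seeded into each well; buffer or medium: DMEM; benchmarks: plate control and blank wells; signal: luciferase luminescence; timing: 2 h compound exposure at 37 °C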
Hsp70 act = Hsp70 transcriptional activators, primary screen, cell-based, HeLa, Hsp70 promoter luciferase, luminescence, 10 µM; HeLa Hsp70 promoter luciferase reporter; scaled: vehicle 0, proteasome-inhibitor control 100%; activation, % at 10 µM; 200,000 tested, 0.04% active; AID 1203, 2008;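 active = activation above the mean across all tested compounds plus 3 SD, cutoff set per campaign, cut at about 5.5% in these data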;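 note: 100% = MG132 at 30 µM as the positive control and 0% = DMSO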
Pf gametocyte = late stage P. falciparum gametocyte viability inhibitors, primary screen, ATP luminescence, HTS; 150,000 tested, 0.065% active; inhibition, % at 10.9 µM; P. falciparum stage V gametocytes, 24 h;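 active = inhibition above the mean plus 3 SD of compounds within the control limits, set per campaign, cut at about 38% in these data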;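 note: 0% = DMSO wells and 100% = medium only without gametocytes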
Calpain2 inh = inhibitors of pig calpain II, primary screen, biochemical, fluorogenic peptide substrate, 1536-well; purified calpain II, 30 min; inhibition, % at 16 µM; 220,000 tested, 0.37% active; AID 1236, 2008;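 active = inhibition above about 50%, limit read from the data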
Wee1 degr inh = Wee1 degradation inhibitors, primary screen, cell-based, HeLa, Wee1K328M-luciferase, luminescence; HeLa Luc-Wee1K328M stability; 100% = proteasome inhibitor MG132 effect; 220,000 tested, 1.2% active; reporter increase, % at 5 µM; Wee1-like protein kinase (Homo sapiens), P30291;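 active = activation above the mean of all tested compounds plus 3 SD, set per screening run, cut at about 8.8% in these data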;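 note: cells exposed to compound for 20 h before luminescence read; 0% = DMSO alone and 100% = MG132 at 30 µM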
Hsp70 act dose = Hsp70 transcriptional activators, dose response, cell-based, HeLa, Hsp70 promoter luciferase, luminescence, triplicate; shares compounds with Hsp70 act; HeLa hsp70.1pr-luc reporter; calls only at 99 µM; 70 tested, 10% active; AID 1252, 2008;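 active = over 50% activation at some tested dose; inactive = under 50% activation at every tested dose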
* = called active by the depositor; i = inactive; . = no result given; + = active, no number. The list is not random: actives were taken first. Their share in the collection is about 1.5%.

SMILES	Mdm2 ligase inh	Hsp70 act	Pf gametocyte	Calpain2 inh	Wee1 degr inh	Hsp70 act dose
O=C(CCN1C(=O)c2ccccc2C1=O)Nc1ccc(-c2nc3ccccc3o2)cc1	-19.2	1.2	-12.9	-9.3	-0.1	.
COc1ccc(N=Nc2[nH]c3ccc(C)cc3c2O)cc1	13.4	5.6*	15.6	4.3	1.7	i
CCOC(=O)C1(Cc2ccccc2)CCN(CC2CC=CCC2)CC1 (stereo not given)	12.9	0.3	-26.6	-2.0	-2.1	.
CC(C)Sc1nc(SCC(=O)O)c2c3c(sc2n1)COC(C)(C)C3	-7.1	.	-3.7	9.5	6.2	.
CCc1nc(N2CCN(C(=S)NCCCOC)CC2)c2c3c(sc2n1)CCCC3	.	.	-22.1	.	.	.
N#C/C(=C/c1ccc(N2CCCCCC2)o1)c1ccc(Cl)cc1	.	6.3*	.	8.1	3.0	i
O=C(CNS(=O)(=O)c1ccccc1)N1CCc2ccccc2C1	.	.	2.0	.	.	.
COc1ccc(NC(=O)/C(Cl)=C(/Cl)S(=O)Cc2ccc(Cl)cc2)cn1 (stereo not given)	39.3*	42.9*	-11.2	-13.6	12.7*	i
Cc1ccc(-n2c(Cl)c(Cl)nc(Cl)c2=O)cc1	-22.7	6.4*	.	-14.0	4.1	i
CCN1CCCc2cc(CN(CCN3CCOCC3)C(=S)Nc3ccc(OC)c(OC)c3)ccc21	-7.5	1.1	0.3	-59.8	-2.3	.
CCCOc1ccc(NC(=O)OC2CCN(C)CC2)cc1	9.8	0.1	22.6	-5.2	-1.7	.
CS(=O)(=O)c1cnc2c(S(=O)(=O)c3ccccc3)cnn2c1N	3.3	-0.3	-1.1	-36.5	8.8*	.
CCOc1ccc(NC(=O)c2ccc(NC(=S)NC3CCCCC3)cc2)cc1	-21.2	-0.4	29.5	22.7	-0.4	.
COC(=O)Cc1c(O)ccn(Cc2cccc3ccccc23)c1=O	-8.1	0.4	-5.5	10.2	-0.9	.
CC(C)(C)C1CCC(=NNC(=O)c2cc3c(s2)CCCC3)CC1 (stereo not given)	-5.0	-0.4	11.3	9.8	-1.0	.
CCCC[C@@H]1CNCCN1CC1(c2ccccc2)CC1	.	.	-6.4	.	.	.
O=Cc1s/c(=N\S(=O)(=O)c2ccccc2)n(CCCCl)c1Cl	28.9	10.6*	.	-34.4	-0.9	i
Cc1ccccc1C(=O)NCC(C)NC(=O)c1ccccc1C (stereo not given)	.	.	4.0	.	.	.
O=C(OCn1ncc(Br)c(Br)c1=O)c1ccccc1Cl	13.9	16.9*	.	-49.4	-1.5	+
CCCOc1c(Br)cc(C(=O)NCC)cc1OC	-8.7	6.0*	-8.9	-16.0	0.6	i
COc1ccc(CNC(=O)N[C@H](C(=O)O)C(C)C)cc1OC	.	.	8.9	11.5	2.7	.
CC1C/C(=C/c2ccccn2)C(=O)/C(=C/c2ccccn2)C1 (stereo not given)	46.0*	314.0*	.	-3.4	9.9*	+
COc1ccc(/C=C/C(=O)c2cc(F)ccc2OC(=O)c2ccccc2OC)cc1OC	-35.7	9.9*	-0.9	-13.0	3.8	i
COC1C(C)=C(C)C(=O)N1Cc1ccc(F)cc1 (stereo not given)	.	.	-2.4	.	.	.
O=C1C(c2c(O)[nH]c3ccccc23)=Nc2ccccc21	.	0.0	.	16.2	12.0*	.
SMILES	Mdm2 ligase inh	Hsp70 act	Pf gametocyte	Calpain2 inh	Wee1 degr inh	Hsp70 act dose
CCN1CCCc2cc(CN(CCN3CCOCC3)C(=S)Nc3ccc(OC)c(Cl)c3)ccc21	-0.5	-0.1	8.2	-4.0	10.2*	.
CCOc1ccc(NC(=O)c2ccc(NC(=S)NC3CC3)cc2)cc1	-20.8	9.4*	-15.6	-27.8	-3.2	i
CC1CCN(C(=O)c2[nH]cnc2C(=O)N2CCN(c3ccccc3)CC2)CC1	.	.	8.9	.	.	.
Cc1ccc(NC(=O)Cc2noc3ccccc23)c(C)c1	-20.1	-0.2	17.7	8.0	4.1	.
CCCCCOc1ccc(Cn2ccnc2)cc1[N+](=O)[O-]	-5.2	-0.3	.	24.1	-0.6	.
CC(C)(C)C1C/C(=C/c2ccccn2)C(=O)/C(=C/c2ccccn2)C1 (stereo not given)	-5.8	46.3*	.	-16.6	4.4	+
Cc1nn(-c2ccc3ccccc3c2)c(=O)c2ccccc12	-10.4	1.0	.	21.2	5.3	.
CCSc1nc2ccccc2n1C(=O)/C=C/c1ccc(OC)c(OC)c1	64.6*	0.0	.	-3.7	-2.9	.
CC(C)OCCCNC(=O)CCSc1ccc(Cl)cc1	-22.0	0.1	.	8.8	-3.0	.
O=C(O)CCCC(=O)N1CC(=O)Nc2ccccc21	-12.8	0.1	.	-27.3	9.1*	.
COc1ccc(-c2nc(N)n[nH]2)cc1OC	-2.4	-0.1	.	17.2	-1.4	.
COc1ccc(NS(=O)(=O)c2ccc(N3CCCC3)c(NC(=S)Nc3ccc(SC(F)F)cc3)c2)cc1	-15.0	-0.2	17.2	-67.1	9.3*	.
Cc1cc(C)cc(N(CC(=O)NC2CCCC2)C(=O)C2(C)CC(=O)N=C3C=CC=CN32)c1 (stereo not given)	5.9	0.1	11.8	-240.7	10.6*	.
COc1ccc(C(c2c(O)ccc3ccccc23)N2CCOCC2)c(OC)c1 (stereo not given)	-10.1	6.4*	12.6	-54.3	-2.1	i
CCN1CCN(C(=O)CCc2nc3ccccc3c(=O)[nH]2)CC1	36.8*	-0.1	.	-6.5	-2.6	.
Cc1cc2ncn(C(=O)c3ccc4c(c3)OCO4)c2cc1C	-5.3	0.1	16.5	16.1	0.8	.
COc1cccc(C2CC(c3ccc(Br)cc3)=NN2C(=O)c2ccncc2)c1OC (stereo not given)	-15.6	0.1	4.6	-0.3	9.0*	.
Cc1ccc(C(=O)Nc2cccc(C(F)(F)F)c2)cc1NC(=O)c1[nH]cnc1C(N)=O	.	.	7.9	.	.	.
COc1ccc(C(CNC(=O)c2cc3ccccc3o2)N2CCCCC2)cc1 (stereo not given)	-7.7	9.3*	1.1	-20.1	5.7	i
O=C1/C(=C\c2ccco2)SC(=S)N1Cc1ccccc1	-13.4	0.1	1.1	16.3	5.2	.
COc1cccc(OCc2nc3ccccc3[nH]2)c1	-22.1	0.2	.	0.5	10.6*	.
O=C(CCn1c(=S)oc2ccccc21)NCCC1=CCCCC1	-8.4	.	10.2	24.1	10.7*	.
COc1cc(C(=O)NC(C)c2cccc3ccccc23)cc(OC)c1OC (stereo not given)	.	.	5.9	.	.	.
COC(=O)c1ccccc1Oc1cc(C(F)(F)F)nc(-c2ccccn2)n1	.	.	-8.3	.	.	.
Cc1ccc(-c2nn(-c3ccccc3)cc2NC(=O)CCl)cc1	-38.6	-0.2	8.5	11.8	0.6	.
CCCOc1ccc(N2C(=O)CC(NCCc3ccc(S(N)(=O)=O)cc3)C2=O)cc1 (stereo not given)	-12.0	-0.2	12.9	-16.1	9.7*	.
Cc1cc(C)nc(SCc2nnc(SCC(=O)Nc3cc(C(F)(F)F)ccc3Cl)o2)n1	-20.2	5.7*	.	-28.5	0.1	i
